# KCNK3 block: human KCNK3 channel inhibition, primary screen; B-score at 10 µM; 340,000 compounds, 0.84% hits; CHO-KCNK3 thallium flux, FluxOR fluorescence; stronger effect = lower value; O14649;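 active = B-score under library mean minus 4 SD, starting fluorescence ratio at most library mean plus 5 SD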;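 note: more negative B-score means stronger inhibition of thallium flux through KCNK3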
# hERG protect: shields human hERG channel from block by proarrhythmic agents; Q12809; CHO-hERG, FluxOR thallium flux, dofetilide IC70 present; activation (rescue from dofetilide block), less the hit threshold, % at 10 µM; 310,000 compounds, 0.51% hits;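 active = activation above the mean of controls blocked by dofetilide plus 5 SD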;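 note: thallium influx through hERG after potassium depolarization seen as dye fluorescence rise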
# Kir21 block: inhibitors of mouse Kir2.1 inward-rectifier potassium channel | 310,000 compounds, 0.85% hits | B-score at 10 µM | HEK293-Kir2.1, FluxOR thallium flux fluorescence; stronger effect = lower value | P35561 | AID 1672;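 active = fluorescence ratio B-score at or below minus 3 SD of library scores, with starting-brightness B-score within 2 SD, cut at about -4.2 in these data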;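 note: channel flux triggered by added potassium and thallium sulfate stimulus; B-score of peak minus minimum fluorescence over baseline after thallium stimulus; more negative B-score means stronger Kir2.1 block with less thallium influx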
# KCNK9 block: inhibitors of human KCNK9 two-pore domain potassium channel; HEK293 KCNK9, FluxOR thallium flux fluorescence; stronger effect = lower value; B-score at 10 µM; 310,000 compounds, 1.2% hits;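 active = ratio B-score over 3 SD below the library mean, with starting fluorescence within 5 SD of its mean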;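 note: negative B-score means less thallium flux so channel inhibition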
# Target sequence (Q9NPC2 whole entry, looked up, the tested form may be a part): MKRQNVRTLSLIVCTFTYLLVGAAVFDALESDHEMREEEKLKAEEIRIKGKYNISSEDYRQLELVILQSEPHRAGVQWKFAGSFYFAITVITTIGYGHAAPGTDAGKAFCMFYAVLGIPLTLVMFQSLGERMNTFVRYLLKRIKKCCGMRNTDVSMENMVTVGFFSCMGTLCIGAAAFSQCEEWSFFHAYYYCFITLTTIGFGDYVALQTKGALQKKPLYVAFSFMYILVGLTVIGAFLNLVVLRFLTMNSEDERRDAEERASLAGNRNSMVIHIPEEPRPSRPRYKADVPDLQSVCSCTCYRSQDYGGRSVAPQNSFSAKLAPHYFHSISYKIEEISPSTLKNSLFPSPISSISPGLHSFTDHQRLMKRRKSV
# KCNQ1 act: human KCNQ1 channel potentiation or activation; P51787; CHO-K1 KCNQ1, thallium flux FluxOR fluorescence; stronger effect = higher value; B-score at 10 µM; 310,000 compounds, 0.35% hits;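 active = fluorescence ratio B-score, a plate-corrected score, at least three library SD, with initial intensity B-score within 5 SD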
#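 Assay system: CHO-K1 cells stably expressing KCNQ1; Medium: assay buffer with matched DMSO; Also added: K+/Tl+ depolarizing stimulus; Dosing: single dose; Timing: dye 90 min, compound 20 min, room temperature; Measured by: kinetic FluxOR thallium fluorescence, 10-s 1-Hz baseline, 110-s post-stimulus read; Read-out: peak-minus-minimum fluorescence over initial fluorescence, negative-control normalized, B-scored.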
# KCNQ1 block: inhibitors of human KCNQ1 potassium channel | P51787 | CHO-K1 KCNQ1, FluxOR thallium flux fluorescence; stronger effect = higher value | B-score at 10 µM | 310,000 compounds, 1.3% hits | AID 2642;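 active = compounds whose thallium flux B-score, printed positive for inhibition, exceeds three library SD while starting fluorescence stays within three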;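 note: channel opened by potassium depolarization with thallium stimulus after 20 min compound exposure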
# * = called active by the depositor; i = inactive; · = not tested or not shown. A selection: hits, their analogues and other compounds. The true share with any hit is near 3.8%.
SMILES,KCNK3 block,hERG protect,Kir21 block,KCNK9 block,KCNQ1 act,KCNQ1 block
O=C1c2ccccc2C(Nc2ccc(F)c(Cl)c2)N1c1ccccn1 (centres undefined),i,-8,0.58,i,i,i
CC1(C)Oc2ccc3ccc(=O)oc3c2/C(=C/N)C1=O,i,-1,-0.7,i,i,i
CCN1CC(c2ccccc2)C(c2ccc(Cl)cc2)=N1 (centres undefined),i,-3,-1.5,-7*,i,i
CC(C)(C)c1ccccc1OCCOCCN1CCCCCC1,i,-18,0.27,i,i,i
O=C(COc1ccc(Cl)cc1[N+](=O)[O-])N1CCCCCC1,i,-12,0.14,i,i,i
COc1ccc(C(CNC(=O)CCNS(=O)(=O)c2ccccc2C(F)(F)F)N2CCOCC2)cc1 (centres undefined),i,·,·,·,·,·
Cc1c(NC(=O)CN2CCN(c3cccc(Cl)c3)CC2)c(=O)n(-c2ccccc2)n1C,i,-14,-1.2,i,i,i
CCOC(=O)N1CCN(C(=O)CSc2nc3c([nH]c4ccccc43)c(=O)n2CC)CC1,i,3,1.9,i,i,i
O=C1C(Cl)=C(N2CCCCCC2)C(=O)N1c1ccccc1,i,-9,-1.4,i,i,i
Cc1cccc(N=Nc2ccc(O)c3ncccc23)c1,i,2,-0.91,i,10*,i
CCc1ccc(OCC(O)CN2CCN(c3ccc(OC)cc3)CC2)cc1 (centres undefined),i,-7,0.01,i,i,i
COc1ccc(-c2csc(NC(=S)NC(=O)c3ccco3)n2)cc1,i,-3,1.4,i,8*,i
CC1CN(C(=O)Nc2ccc(F)cc2)C2(CCCCCC2)O1 (centres undefined),i,-7,1.6,i,i,i
CN(C)c1ccc(C=c2c3cc([N+](=O)[O-])ccc3n3c2cc(-c2ccccc2)[n+]3C)cc1,i,·,·,·,·,·
CN(C)c1ccc(C(C(=O)NCc2ccccc2)N(Cc2cccnc2)C(=O)c2snc(C(N)=O)c2N)cc1 (centres undefined),i,-9,-0.82,i,i,8*
CCOc1ccc(N=Nc2cc(C(C)C)ccc2O)cc1,i,9.1*,1.6,i,i,i
O=C(CCC1CCCCC1)NCCN1C2=NC[C@H](Cc3ccccc3)N2C[C@H]1Cc1ccc(O)cc1,i,-12,-3.4,i,i,i
O=S(=O)(NCc1cccnc1)c1ccccc1,i,-11,0.04,i,i,i
COc1ccc(C(C(=O)NCCC(C)C)N(CCN2CCOCC2)C(=O)Cn2nnc3ccccc32)c(OC)c1 (centres undefined),i,-5,0.81,i,i,i
CCOCCn1c(N2CCN(c3ccccc3)CC2)nc2c1c(=O)n(C)c(=O)n2C,i,-12,-0.89,i,i,i
COc1ccc(Br)cc1CSC(=N)N,i,-9,-0.23,i,i,i
C/C(CCC(C)C)=N\Nc1cc(C)c2ccccc2n1,i,-12,-1.7,i,i,i
CCOc1ccc(NC(=S)NC2CC3CCC(C2)N3Cc2ccco2)cc1 (centres undefined),i,-18,1,-7.2*,i,i
COc1cc(NC(=O)COc2cc(O)c3c(c2)OC(C)(C)CC3=O)cc(OC)c1OC,i,-28,0.02,i,i,9*
Cc1cccn2c(=O)c3cc(C(=O)N4c5ccccc5CC4C)n(C)c3nc12 (centres undefined),i,9.2*,-0.59,i,i,i
SMILES,KCNK3 block,hERG protect,Kir21 block,KCNK9 block,KCNQ1 act,KCNQ1 block
CCC(C)NCCOc1ccc(C(C)(C)c2ccccc2)cc1 (centres undefined),i,-11,-12*,i,i,i
Cc1cccc(NC(=O)c2cccc(NS(=O)(=O)c3ccc(Cl)cc3)c2)c1,i,-18,-0.2,i,i,10*
COC(=O)C1Cc2c([nH]c3ccccc23)C2(CCN(Cc3ccccc3)CC2)N1 (centres undefined),i,-7,-6.8*,i,i,i
O=C(Nc1ccc(Br)cc1Cl)Nn1cnnc1,i,6.2*,-1.3,i,i,i
CC(C)(Oc1ccc(Cl)cc1)C(=O)N/N=C/c1cn[nH]c1-c1ccccc1,i,-6,0.57,-7.2*,i,i
CN(CC(=O)Nc1ccccc1Cl)C(=O)c1ccc(COc2ccccc2)cc1,i,-13,0.01,i,i,i
CCCc1nc(SCC(=O)N2CCc3ccccc3C2)c2ccccc2n1,i,-2,-5.6*,i,i,i
C/C(=N\OCc1ccccc1C#N)c1cc2ccccc2o1,i,-5,0.54,-7.1*,i,i
CC(CC(=O)Nc1ccc(F)c([N+](=O)[O-])c1)c1ccccc1 (centres undefined),i,-4,-0.49,i,i,6*
O=C(NC(NNc1ccc([N+](=O)[O-])cc1)(C(F)(F)F)C(F)(F)F)c1ccc(F)cc1,i,-12,-0.87,i,i,6*
CCOC(=O)CSC1=C(C#N)C(c2ccc(C)o2)CC(=O)N1 (centres undefined),i,-3,-4.4*,i,i,i
CCN(CC(=O)Nc1ccc(OC)cc1)C(=O)c1ccc2c(c1)NC(=O)CS2,i,·,·,·,·,·
CN(C)C(CNC(=O)C1CCN(S(=O)(=O)c2cccc(Cl)c2Cl)CC1)c1ccccc1 (centres undefined),i,-3,-1.2,i,i,i
CCCc1cc(=O)[nH]c(SCC(=O)NC(=O)c2ccccc2)n1,i,-9,0.12,i,i,i
O=C(O)C(Cc1ccccc1)N1C(=O)c2c(Cl)c(Cl)c(Cl)c(Cl)c2C1=O (centres undefined),i,-21,-0.03,i,i,6*
O=C(c1ccco1)N1CCN(c2nc(C3CC3)nc3c2nnn3Cc2ccccc2Cl)CC1,i,-11,-2.4,i,i,6*
COc1ccc(F)c(CN(C)CC2CCCN(CCc3ccc(F)cc3)C2)c1 (centres undefined),i,-6,-9.8*,i,i,i
c1ccc(SCCOCCN2CCc3ccccc3C2)cc1,i,-11,-5.4*,i,i,i
O=C(CCS(=O)(=O)c1ccc(Br)s1)NC1CCCCCC1,i,-5,-11*,i,i,i
CC1=NN(c2nc(-c3ccc(C)cc3)cs2)C(=O)C1N=Nc1ccccc1O (centres undefined),i,-13,-0.35,i,i,6*
CC(=O)c1cnc(Nc2nc(C)c3cc(C)c(C)cc3n2)nc1C,i,7.7*,0.01,i,i,i
Cc1cccc(CN2CCc3c([nH]c4ccccc34)C2)c1,i,-7,-5.9*,i,i,i
CC12CCC(=O)N1C(C(=O)NCc1ccccc1Cl)CS2 (centres undefined),i,-11,2,i,i,i

# Source: PubChem (Johns Hopkins Ion Channel Center)
